{
  "source": "ChEMBL document CHEMBL2434859",
  "about": "“Targeting botulinum A cellular toxicity: a prodrug approach” (J Med Chem, 2013)",
  "key": {"[1]": {"assay": "Half life in culture media at 10 to 100 uM by LC/MS analysis", "type": "physicochemical", "conditions": "for t1/2: 100 µM", "in_short": "(§1)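 Compound at 10–100 μM (1% DMSO) was held in PBS pH 7.4 or neurobasal medium. Aliquots were taken at timed intervals; medium samples were quenched in cold acetonitrile. A deuterated internal standard (1 μM) was added, and samples were read by LC/MS (C8, SIM) against calibration curves. Half-life came from an exponential decay fit.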"}, "[2]": {"assay": "Half life in PBS buffer at 10 to 100 uM by LC/MS analysis", "type": "physicochemical", "in_short": "as §1"}, "[3]": {"target": "Botulinum neurotoxin type A (Clostridium botulinum (strain Hall / ATCC 3502 / NCTC 13319 / Type A), UniProt P0DPI1)", "sequence (P0DPI1 2-448 limits assumed)": "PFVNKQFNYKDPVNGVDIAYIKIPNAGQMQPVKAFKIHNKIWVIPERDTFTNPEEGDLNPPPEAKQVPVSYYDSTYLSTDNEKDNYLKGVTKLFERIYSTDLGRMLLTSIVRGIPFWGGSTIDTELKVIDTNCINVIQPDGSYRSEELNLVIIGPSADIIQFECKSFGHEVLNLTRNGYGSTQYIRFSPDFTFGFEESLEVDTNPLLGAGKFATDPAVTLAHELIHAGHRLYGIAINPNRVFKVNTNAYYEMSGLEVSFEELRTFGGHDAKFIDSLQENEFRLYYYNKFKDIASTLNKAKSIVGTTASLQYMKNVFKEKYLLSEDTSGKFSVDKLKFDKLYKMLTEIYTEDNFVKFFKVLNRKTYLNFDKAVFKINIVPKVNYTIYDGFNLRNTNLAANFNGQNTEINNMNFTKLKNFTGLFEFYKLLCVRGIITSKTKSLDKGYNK", "assay": "(§2) Inhibition of Clostridium botulinum A Hall BoNT LC/A in human induced pluripotent stem cell-derived neurons assessed as inhibition of intracellular SNAP-25 cleavage after 8 hrs by Western blot analysis", "type": "cell-based, Clostridium botulinum A str. Hall"}, "[4]": {"target": "Botulinum neurotoxin type A (Clostridium botulinum (strain Hall / ATCC 3502 / NCTC 13319 / Type A)) (UniProt P0DPI1)", "sequence (P0DPI1 2-448 limits assumed)": "as above", "assay": "Inhibition of Clostridium botulinum A Hall BoNT LC/A in human induced pluripotent stem cell-derived neurons assessed as inhibition of intracellular SNAP-25 cleavage after 8 hrs by Western blot analysis in presence of 0.01% Tween-80", "type": "cell-based", "conditions": "Clostridium botulinum A str. Hall"}, "[5]": {"target": "Botulinum neurotoxin type A (Clostridium botulinum (strain Hall / ATCC 3502 / NCTC 13319 / Type A)) (UniProt P0DPI1)", "assay": "as §2", "type": "cell-based", "conditions": "Clostridium botulinum A str. Hall"}, "[6]": {"target": "Botulinum neurotoxin type A (Clostridium botulinum (strain Hall / ATCC 3502 / NCTC 13319 / Type A)) (UniProt P0DPI1)", "assay": "Inhibition of Clostridium botulinum A Hall BoNT LC/A in human induced pluripotent stem cell-derived neurons assessed as inhibition of intracellular SNAP-25 cleavage at 25 uM after 8 hrs by Western blot analysis relative to control", "type": "cell-based", "conditions": "Clostridium botulinum A str. Hall"}, "[7]": {"assay": "Cellular uptake in golgi apparatus of mouse Neuro2a cell assessed as release of AMC and 1-adamantylacetohydroxamic acid at 50 uM after 3 hrs by Alexa Fluor 488-conjugated wheat germ agglutinin/TOTO-3 staining-based laser scanning confocal microscopic analysis", "type": "ADME"}, "[8]": {"assay": "Prodrug conversion in mouse Neuro2a cells assessed as release of AMC and 1-adamantylacetohydroxamic acid at 50 uM after 3 hrs by Alexa Fluor 488-conjugated wheat germ agglutinin/TOTO-3 staining-based laser scanning confocal microscopic analysis", "type": "ADME, cell-based", "conditions": "n2a"}, "[9]": {"assay": "Cytotoxicity against human induced pluripotent stem cell-derived neurons assessed as SNAP-25 level at 25 uM after 8 hrs by Western blot analysis", "conditions": "induced pluripotent stem cell-derived neuron"}},
  "note": "Calls of active or inactive are those of the source. The calls are words filed in the database; no cut-off is given here.",
  "data": [
    {"smiles": "COc1cc(NC(=O)ONC(=O)CC23CC4CC(CC(C4)C2)C3)cc(OC)c1", "values": [
      {"measurement": "t1/2", "setting": "[1]", "value": 1.6, "unit": "h"},
      {"measurement": "t1/2", "setting": "[2]", "value": 1.2, "unit": "h"},
      {"measurement": "EC50", "setting": "[3]; read-out: EC50", "value": "> 100", "unit": "µM"}
    ]},
    {"smiles": "O=C(CC12CC3CC(CC(C3)C1)C2)NOC(=O)Nc1ccc(F)cc1", "values": [
      {"measurement": "t1/2", "setting": "[1]", "value": 0.62, "unit": "h"},
      {"measurement": "t1/2", "setting": "[2]", "value": 0.9, "unit": "h"},
      {"measurement": "EC50", "setting": "[3]; read-out: EC50", "value": "> 100", "unit": "µM"}
    ]},
    {"smiles": "O=C(CC12CC3CC(CC(C3)C1)C2)NOC(=O)N1CCOCC1", "values": [
      {"measurement": "t1/2", "setting": "[1]", "value": 33, "unit": "h"},
      {"measurement": "t1/2", "setting": "[2]", "value": 48, "unit": "h"},
      {"measurement": "EC50", "setting": "[3]; read-out: EC50", "value": 37, "unit": "µM"}
    ]},
    {"smiles": "O=C(CC12CC3CC(CC(C3)C1)C2)NOC(=O)NCc1ccccc1", "values": [
      {"measurement": "t1/2", "setting": "[1]", "value": 14.6, "unit": "h"},
      {"measurement": "t1/2", "setting": "[2]", "value": 17.6, "unit": "h"},
      {"measurement": "inhibition", "setting": "[4]", "value": "Active"},
      {"measurement": "inhibition", "setting": "[5]", "value": "Dose-dependent effect"},
      {"measurement": "EC50", "setting": "[3]; read-out: EC50", "value": 20, "unit": "µM"},
      {"measurement": "inhibition", "setting": "[6]", "value": 50, "unit": "%"}
    ]},
    {"smiles": "CCNC(=O)ONC(=O)CC12CC3CC(CC(C3)C1)C2", "values": [
      {"measurement": "t1/2", "setting": "[1]", "value": 15.1, "unit": "h"},
      {"measurement": "t1/2", "setting": "[2]", "value": 27.6, "unit": "h"},
      {"measurement": "EC50", "setting": "[3]; read-out: EC50", "value": "> 100", "unit": "µM"}
    ]},
    {"smiles": "COc1ccc(CNC(=O)ONC(=O)CC23CC4CC(CC(C4)C2)C3)cc1", "values": [
      {"measurement": "t1/2", "setting": "[1]", "value": 11.2, "unit": "h"},
      {"measurement": "t1/2", "setting": "[2]", "value": 14, "unit": "h"},
      {"measurement": "EC50", "setting": "[3]; read-out: EC50", "value": 42, "unit": "µM"}
    ]},
    {"smiles": "Cc1cc(=O)oc2cc(NC(=O)ONC(=O)CC34CC5CC(CC(C5)C3)C4)ccc12", "values": [
      {"measurement": "Drug uptake", "setting": "[7]", "value": "Active"},
      {"measurement": "Drug metabolism", "setting": "[8]", "value": "Active"},
      {"measurement": "half-life at up to 100 µM", "setting": "[1]; culture media", "value": 4.5, "unit": "h"},
      {"measurement": "inhibition", "setting": "[5]", "value": "Active"}
    ]},
    {"smiles": "O=C(CC12CC3CC(CC(C3)C1)C2)N(O)C(=O)NCc1ccccc1", "values": [
      {"measurement": "Activity", "setting": "[9]", "value": "Toxic"}
    ]},
    {"smiles": "COCCN(CCOC)C(=O)ONC(=O)CC12CC3CC(CC(C3)C1)C2", "values": [
      {"measurement": "t1/2", "setting": "[1]", "value": 48, "unit": "h"},
      {"measurement": "t1/2", "setting": "[2]", "value": 164, "unit": "h"},
      {"measurement": "EC50", "setting": "[3]; read-out: EC50", "value": "> 100", "unit": "µM"}
    ]},
    {"smiles": "CC1(C)ON=C(CC23CC4CC(CC(C4)C2)C3)O1", "values": [
      {"measurement": "t1/2", "setting": "[1]", "value": 10.2, "unit": "h"},
      {"measurement": "t1/2", "setting": "[2]", "value": 3.3, "unit": "h"},
      {"measurement": "EC50", "setting": "[3]; read-out: EC50", "value": "> 100", "unit": "µM"}
    ]},
    {"smiles": "O=C(CC12CC3CC(CC(C3)C1)C2)NOC(=O)NCc1ccc(F)cc1", "values": [
      {"measurement": "t1/2", "setting": "[1]", "value": 11.5, "unit": "h"},
      {"measurement": "t1/2", "setting": "[2]", "value": 11.5, "unit": "h"},
      {"measurement": "EC50", "setting": "[3]; read-out: EC50", "value": 27, "unit": "µM"}
    ]},
    {"smiles": "O=C(CC12CC3CC(CC(C3)C1)C2)NOC(=O)Nc1ccccc1", "values": [
      {"measurement": "t1/2", "setting": "[1]", "value": 0.76, "unit": "h"},
      {"measurement": "t1/2", "setting": "[2]", "value": 1.1, "unit": "h"},
      {"measurement": "EC50", "setting": "[3]; read-out: EC50", "value": "> 100", "unit": "µM"}
    ]},
    {"smiles": "CC(C)(C)NC(=O)ONC(=O)CC12CC3CC(CC(C3)C1)C2", "values": [
      {"measurement": "t1/2", "setting": "[2]", "value": 72, "unit": "h"},
      {"measurement": "EC50", "setting": "[3]", "value": "ND(toxic)"}
    ]},
    {"smiles": "CN(C)C(=O)ONC(=O)CC12CC3CC(CC(C3)C1)C2", "values": [
      {"measurement": "t1/2", "setting": "[1]", "value": 61, "unit": "h"},
      {"measurement": "t1/2", "setting": "[2]", "value": 149, "unit": "h"},
      {"measurement": "EC50", "setting": "[3]; read-out: EC50", "value": "> 100", "unit": "µM"}
    ]},
    {"smiles": "COc1ccc(NC(=O)ONC(=O)CC23CC4CC(CC(C4)C2)C3)cc1", "values": [
      {"measurement": "t1/2", "setting": "[1]", "value": 0.85, "unit": "h"},
      {"measurement": "t1/2", "setting": "[2]", "value": 1.1, "unit": "h"},
      {"measurement": "EC50", "setting": "[3]; read-out: EC50", "value": "> 100", "unit": "µM"}
    ]}
  ]
}
